Key:
[1] = system: P388; assay: Inhibitory concentration against P388 cell line in mouse leukemia was determine; format: functional, cell-based
Method in brief: (§1)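 MTT microtiter tetrazolium assay. Cells exposed continuously for 4 days to varying drug concentrations, MTT read at the end of day 4. An untreated control ran in each assay. IC50 taken; each assay done at least twice in six replicate wells. Sources: RPMI 8402 human lymphoblasts and CPT-resistant CPT-K5; P388 mouse leukemia and CPT-resistant TOP1-deficient P388/CPT45; KB3-1 with KBV-1 (MDR1) and KBH5.0 (BCRP, selected stepwise against Hoechst 33342).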

[2] = system: KB 3-1; assay: Inhibitory concentration against KBH5.0 cells overexpress BCRP; format: functional, cell-based; conditions: Homo sapiens, KBH5.0 cell; method in brief: as §1
[3] = system: KB 3-1; assay: Inhibitory concentration against KB3-1 cell line was determined; format: functional, cell-based; conditions: Homo sapiens; method in brief: as §1
[4] = Inhibitory concentration against camptothecin-resistant variant of P388 cell line was determined; format: functional, cell-based, Mus musculus; method in brief: as §1
[5] = Inhibitory concentration against KB/V-1 cells overexpress MDR1; format: functional, cell-based; conditions: Homo sapiens; method in brief: as §1
[6] = system: RPMI 8402; assay: Inhibitory concentration against lymphoblast RPMI 8402 cell line was determined; format: functional, cell-based; conditions: Homo sapiens; method in brief: as §1
[7] = target: T1, DNA topoisomerase 1 (Homo sapiens) (UniProt P11387); assay: Relative topoisomerase I-mediated plasmid DNA cleavage compared to topotecan; format: functional
T1 sequence (whole entry): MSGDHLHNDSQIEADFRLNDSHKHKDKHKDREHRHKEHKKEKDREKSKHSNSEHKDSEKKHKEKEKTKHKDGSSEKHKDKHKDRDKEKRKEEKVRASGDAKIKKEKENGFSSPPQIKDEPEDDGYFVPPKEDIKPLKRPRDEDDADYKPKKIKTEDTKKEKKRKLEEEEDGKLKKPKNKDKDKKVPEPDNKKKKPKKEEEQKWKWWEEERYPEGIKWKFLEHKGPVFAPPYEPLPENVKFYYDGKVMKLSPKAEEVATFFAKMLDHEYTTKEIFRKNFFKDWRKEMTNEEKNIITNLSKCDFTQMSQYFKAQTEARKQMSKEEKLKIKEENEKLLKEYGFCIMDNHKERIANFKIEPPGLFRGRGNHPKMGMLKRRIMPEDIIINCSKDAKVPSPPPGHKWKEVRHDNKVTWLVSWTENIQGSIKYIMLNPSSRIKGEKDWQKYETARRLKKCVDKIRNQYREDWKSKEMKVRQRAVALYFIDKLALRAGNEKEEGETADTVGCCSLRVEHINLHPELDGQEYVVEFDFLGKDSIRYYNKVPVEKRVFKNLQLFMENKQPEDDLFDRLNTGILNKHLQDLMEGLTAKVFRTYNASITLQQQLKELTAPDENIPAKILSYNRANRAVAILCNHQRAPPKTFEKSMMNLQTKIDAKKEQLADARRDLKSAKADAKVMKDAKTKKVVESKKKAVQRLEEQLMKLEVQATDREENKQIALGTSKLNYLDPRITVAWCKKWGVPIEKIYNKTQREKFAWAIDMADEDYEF
Method in brief: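 Recombinant human topoisomerase I (T7-expressed in E. coli as a fusion protein). End-labeled plasmid YepG, CsCl-purified, incubated with drug and enzyme 30 min at 37 °C. Gel autoradiograms, typically 24 h exposure. Value is REC: concentration relative to topotecan (set at 1.0) that gives the same cleavage.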

[8] = system: RPMI 8402; assay: Cytotoxicity against camptothecin-resistant RPMI 8402; format: functional, cell-based; conditions: Homo sapiens; method in brief: as §1

SMILES	IC50 [1] [nM]	IC50 [2] [nM]	IC50 [3] [nM]	IC50 [4] [nM]	IC50 [5] [nM]	IC50 [6] [nM]	Activity [7]	IC50 [8] [nM]
CCN(CCn1c(=O)c2cc(OC)c(OC)cc2c2cnc3cc4c(cc3c21)OCO4)Cc1ccccc1	50	330	180	360	400	77	12.3	7500
COc1cc2c(=O)n(CCNC(C)(C)C)c3c4cc5c(cc4ncc3c2cc1OC)OCO5	2	6	3	37	16	2	0.1	220
COc1cc2c(=O)n(CCN3CCN(Cc4ccccc4)CC3)c3c4cc5c(cc4ncc3c2cc1OC)OCO5	250	750	500	200	700	400	1000	700
CC[C@@]1(O)C(=O)OCc2c1cc1n(c2=O)Cc2cc3c(CN(C)C)c(O)ccc3nc2-1 [TOPOTECAN]		440		> 10000		21		> 10000
COc1cc2c(=O)n(CCN(C)Cc3ccccc3)c3c4cc5c(cc4ncc3c2cc1OC)OCO5	38	150	50	450	300	53	15.8	2000
CCNCCn1c(=O)c2cc(OC)c(OC)cc2c2cnc3cc4c(cc3c21)OCO4	0.7	5	1	30	16	2	0.1	170
COc1cc2c(=O)n(CCN(Cc3ccccc3)Cc3ccccc3)c3c4cc5c(cc4ncc3c2cc1OC)OCO5	250	300	300	500	360	380	15	1950
COc1cc2c(=O)n(CCN(C(C)C)C(C)C)c3c4cc5c(cc4ncc3c2cc1OC)OCO5	6	40	5	200	40	8	4.7	600
COc1cc2c(=O)n(CCN3CCNCC3)c3c4cc5c(cc4ncc3c2cc1OC)OCO5	60	530	100	300	1900	90	4.3	2700
COc1cc2c(=O)n(CCN(C)C(C)C)c3c4cc5c(cc4ncc3c2cc1OC)OCO5	6	4	3	71	3	8	0.03	630
COc1cc2c(=O)n(CCN3CCCCC3)c3c4cc5c(cc4ncc3c2cc1OC)OCO5	6	9	4	50	13	7	0.6	400
CNCCn1c(=O)c2cc(OC)c(OC)cc2c2cnc3cc4c(cc3c21)OCO4 [GENZ-644282]	0.3	0.5	0.4	70	22	0.3	0.1 µM	250
COc1cc2c(=O)n(CCN3CCCC3)c3c4cc5c(cc4ncc3c2cc1OC)OCO5	6	4	3	60	8	3	0.3	390
COc1cc2c(=O)n(CCN(Cc3ccccc3)C(C)C)c3c4cc5c(cc4ncc3c2cc1OC)OCO5	230	500	800	650	4000	300	7.4	5900
COc1cc2c(=O)n(CCN)c3c4cc5c(cc4ncc3c2cc1OC)OCO5	3	12	5	27	15	4	0.02	250
COc1cc2c(=O)n(CCN(Cc3ccccc3)C(C)(C)C)c3c4cc5c(cc4ncc3c2cc1OC)OCO5	200	500	190	1850	2500	850	> 1000	5750
COc1cc2c(=O)n(CCN(C)C)c3c4cc5c(cc4ncc3c2cc1OC)OCO5		6		230			0.3	
COc1cc2c(=O)n(CCN3CCC(C)CC3)c3c4cc5c(cc4ncc3c2cc1OC)OCO5	14	40	30	190	50	30	> 100	450
COc1cc2c(=O)n(CCN3CCN(C)CC3)c3c4cc5c(cc4ncc3c2cc1OC)OCO5	230	400	500	650	2500	300	1000	5900
CCN(CC)CCn1c(=O)c2cc(OC)c(OC)cc2c2cnc3cc4c(cc3c21)OCO4	4	5	4	150	15	6	1.4	850
COc1cc2c(=O)n(CCNC(C)C)c3c4cc5c(cc4ncc3c2cc1OC)OCO5	1	6	5	30	5	3	0.3	180
CCN(CCn1c(=O)c2cc(OC)c(OC)cc2c2cnc3cc4c(cc3c21)OCO4)C(C)C	4	8	3	120	21	5	0.17	310
COc1cc2c(=O)n(CCNCc3ccccc3)c3c4cc5c(cc4ncc3c2cc1OC)OCO5	16	10	6	180	35	16	0.5	280

— ChEMBL document CHEMBL1142652, “5-(2-aminoethyl)dibenzo[c,h][1,6]naphthyridin-6-ones: variation of n-alkyl substituents modulates sensitivity to efflux transporters associated with multidrug resistance” (J Med Chem, 2005)
